Reference: ChEMBL document CHEMBL4325831, “Novel Pyrrole-Imidazole Polyamide Hoechst Conjugate Suppresses Epstein-Barr Virus Replication and Virus-Positive Tumor Growth” (J Med Chem, 2018)
Active and inactive are the calls of the source. The rule behind the calls is not given here.

How the values were obtained:
human gammaherpesvirus 4 [1] = assay: Inhibition of recombinant EBNA1 binding to biotin-labeled Epstein-Barr virus OriP hairpin DNA EBNA1 site 2 assessed as reduction in RU increase at 200 nM by SPR assay
In short: (§1)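 SPR in HBS-EP (10 mM HEPES pH 7.4, 150 mM NaCl, 3 mM EDTA, 0.005% P20) at 25 °C. Biotin hairpin DNA (200 nM) captured at 700–900 RU on streptavidin. Polyamide (200 nM) injected at 25 μL/min for 4 min with no dissociation phase, then 100 nM recombinant EBNA1 for 3 min. Relative reduction in RU rise recorded.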

Raji [2] = assay: Inhibition of EBNA1 binding to Epstein-Barr virus OriP DNA in human Raji cells assessed as reduction in EBV copy number at 10 uM after 120 hrs by qRT-PCR analysis; format: cell-based; conditions: human gammaherpesvirus 4
In short: (§2)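 Raji (5 × 10^5), B95-8 (5 × 10^5) or Daudi (1 × 10^6) cells cultured with 10 μM polyamide. Genomic DNA extracted at intervals (Raji every 24 h). SYBR real-time PCR in triplicate: 95 °C 5 min, then 40 cycles of 95 °C 10 s / 60 °C 30 s, followed by melt curve. EBV copies relative to cellular DNA by ΔΔCt.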

[3] = Inhibition of recombinant EBNA1 binding to biotin-labeled Epstein-Barr virus OriP hairpin DNA EBNA1 site 1 assessed as dissociation constant by SPR assay; design: species or system human gammaherpesvirus 4
human gammaherpesvirus 4 [4] = assay: Inhibition of recombinant EBNA1 binding to biotin-labeled Epstein-Barr virus OriP hairpin DNA EBNA1 site 1 assessed as reduction in RU increase at 200 nM by SPR assay; in short: as §1
[5] = Inhibition of recombinant EBNA1 binding to biotin-labeled Epstein-Barr virus OriP hairpin DNA EBNA1 site 2 assessed as dissociation constant by SPR assay; design: species or system human gammaherpesvirus 4
MOLT-4 [6] = assay: Cell growth inhibition of human MOLT4 cells at 10 uM measured at day 3 and day 6 following media refreshment every 3 days by trypan blue dye-based assay; format: functional
In short: (§3)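 5 × 10^5 cells in 2 mL medium with 10 μM polyamide. After 3 days an equal volume of fresh medium containing polyamide was added. Living cells counted by 0.4% trypan blue exclusion at days 3 and 6. Significance by one-way ANOVA.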

MOLT-4 [7] = assay: Cell growth inhibition of human MOLT4 cells after 72 hrs by MTT assay; format: functional; conditions: MOLT-4, 72 h
In short: (§4)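 Suspension cells seeded at 7 × 10^3 per well, adherent at 3 × 10^3 per well, in quadruplicate across a concentration series. Grown 72 h, then viability relative to control read by MTT. GI50 from sigmoidal dose–response fit; at least triplicate experiments. RPMI-based medium for suspension lines, high-glucose DMEM for MDA-MB-231, both with 10% FBS, 5% CO2, 37 °C.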

MDA-MB-231 = assay: Cell growth inhibition of human MDA-MB-231 cells after 72 hrs by MTT assay; format: functional; conditions: MDA-MB-231, 72 h; in short: as §4
Human gammaherpesvirus 4 [8] = assay: Inhibition of Epstein-Barr virus-induced human Raji cell proliferation after 72 hrs by MTT assay; format: functional; conditions: human gammaherpesvirus 4, Raji; in short: as §4
RPMI-8226 = assay: Cell growth inhibition of human RPMI8226 cells after 72 hrs by MTT assay; format: functional; conditions: RPMI-8226, 72 h; in short: as §4
[9] = Inhibition of recombinant EBNA1 binding to biotin-labeled Epstein-Barr virus OriP hairpin DNA EBNA1 site 2 mutant assessed as dissociation constant by SPR assay; design: species or system human gammaherpesvirus 4
In short: (§5)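 SPR on a streptavidin-coated chip (about 16 000 RU) carrying biotinylated short hairpin DNA, loaded at 200 nM and immobilized to about 700–900 RU. Run in HBS-EP (10 mM HEPES pH 7.4, 150 mM NaCl, 3 mM EDTA, 0.005% P20) at 25 °C. Polyamides were diluted first in ultrapure water, then into a concentration gradient. ka and kd were fitted from sensorgrams.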

Raji [10] = assay: Inhibition of EBNA1 binding to Epstein-Barr virus OriP DNA in human Raji cells at 10 uM after 24 to 48 hrs by chIP assay; format: cell-based; conditions: human gammaherpesvirus 4
In short: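 Raji cells with 10 μM polyamide, 8 × 10^6 harvested at 0, 24 and 48 h. Formaldehyde fixation, enzymatic chromatin ChIP; 2% input kept. IP overnight with 1 μg anti-EBNA1 or mouse IgG1, magnetic-bead capture. OriP detected by SYBR qPCR (95 °C 5 min; 40 cycles of 95 °C 15 s / 60 °C 60 s). ΔΔCt relative to input.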

Human gammaherpesvirus 4 [11] = assay: Inhibition of Epstein-Barr virus-induced human Raji cell proliferation assessed reduction in cell viability at 10 uM measured at day 3 and day 6 post dose following media refreshment every 3 days trypan blue dye-based assay; format: functional, organism-based; in short: as §3
[12] = Inhibition of recombinant EBNA1 binding to biotin-labeled Epstein-Barr virus OriP hairpin DNA EBNA1 site 1 mutant assessed as dissociation constant by SPR assay; design: species or system human gammaherpesvirus 4; in short: as §5
Human gammaherpesvirus 4 [13] = assay: Inhibition of Epstein-Barr virus-induced […] cell proliferation after 72 hrs by MTT assay; format: functional; conditions: human gammaherpesvirus 4, B-95-8, 72 h; in short: as §4
NALM-6 = assay: Cell growth inhibition of human NALM6 cells after 72 hrs by MTT assay; format: functional; conditions: NALM-6, 72 h; in short: as §4
Raji [14] = assay: Inhibition of EBNA1 binding to Epstein-Barr virus OriP DNA in human Raji cells assessed as reduction in EBNA1 protein expression up to 20 uM after 24 hrs by Western blot analysis; format: cell-based; conditions: human gammaherpesvirus 4
In short: (§6)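 Raji cells exposed 24 h to 0, 1, 2, 5, 10 or 20 μM. Cells lysed in nondenaturing buffer with protease inhibitors and run on 10% SDS-PAGE, then PVDF. Membranes probed overnight at 4 °C for EBNA1, EBNA2 and GAPDH, HRP secondary 1 h, chemiluminescent detection. At least triplicate.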

Raji [15] = assay: Inhibition of EBNA1 binding to Epstein-Barr virus OriP DNA in human Raji cells assessed as reduction in EBNA2 protein expression up to 20 uM after 24 hrs by Western blot analysis; format: cell-based; conditions: human gammaherpesvirus 4; in short: as §6
Jurkat = assay: Cell growth inhibition of human Jurkat cells after 72 hrs by MTT assay; format: functional; in short: as §4
Human gammaherpesvirus 4 [16] = assay: Inhibition of Epstein-Barr virus-induced human Daudi cell proliferation after 72 hrs by MTT assay; format: functional; conditions: human gammaherpesvirus 4, Daudi; in short: as §4
Human gammaherpesvirus 4 [17] = assay: Inhibition of Epstein-Barr virus-induced human Daudi cell proliferation assessed reduction in cell viability at 10 uM measured at day 3 and day 6 post dose following media refreshment every 3 days trypan blue dye-based assay; format: functional, organism-based; in short: as §3
[18] = Toxicity in Balb/c mouse infected with Epstein-Barr virus positive human Raji cells assessed as body weight loss at 5 to 10 mg/kg, sc administered every 3 days for 25 days and measured every 3 days before drug injection; format: organism-based; conditions: in vivo
In short: (§7)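 Female Balb/c nude mice given 1 × 10^7 Raji cells sc in left flank (in 100 μL serum-free RPMI). Dosing began at tumor ~50 mm3 (L × W × 1/2W). Compound in 100 μL 5% DMSO/0.9% NaCl, injected sc around tumor every 3 days, eight injections; vehicle n = 6, treated groups n = 7. Tumor size and body weight taken before each injection. Tumor DNA analysed by real-time PCR for relative EBV copy number.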

Human gammaherpesvirus 4 [19] = assay: Inhibition of Epstein-Barr virus-induced human Raji cell proliferation xenografted in Balb/c mouse assessed as reduction in tumor size at 10 mg/kg, sc administered every 3 days for 25 days and measured every 3 days before drug injection; format: functional, organism-based; in short: as §7
Human gammaherpesvirus 4 [20] = assay: Antiviral activity against Epstein-Barr virus positive human Raji cells xenografted in Balb/c mouse assessed as reduction in EBV DNA copy at 5 to 10 mg/kg, sc administered every 3 days for 25 days; format: functional, organism-based; in short: as §7
Daudi = assay: Inhibition of EBNA1 binding to Epstein-Barr virus OriP DNA in human Daudi cells assessed as reduction in EBV copy number at 10 uM after 120 hrs by qRT-PCR analysis; format: cell-based; conditions: human gammaherpesvirus 4; in short: as §2
Human gammaherpesvirus 4 [21] = assay: Inhibition of Epstein-Barr virus-induced human Raji cell proliferation xenografted in Balb/c mouse assessed as reduction in tumor size at 5 mg/kg, sc administered every 3 days for 25 days and measured every 3 days before drug injection; format: functional, organism-based; in short: as §7
human gammaherpesvirus 4 [22] = assay: Inhibition of EBNA1 binding to Epstein-Barr virus OriP DNA in […] cells assessed as reduction in EBV copy number at 10 uM after 120 hrs by qRT-PCR analysis; format: cell-based; in short: as §2

In the case of `CN(C)CCCNC(=O)c1cc(NC(=O)c2cc(NC(=O)c3cc(NC(=O)c4cc(NC(=O)[C@@H](CCNC(=O)c5cc(NC(=O)c6cc(NC(=O)c7nc(NC(=O)c8nccn8C)cn7C)cn6C)cn5C)NC(=O)CCCOc5ccc(-c6nc7cc(-c8nc9cc(N%10CCN(C)CC%10)ccc9[nH]8)ccc7[nH]6)cc5)cn4C)cn3C)cn2C)cn1C`, the fold change (FC) (human gammaherpesvirus 4 [1]) is reported as 0.088, the inhibition (Raji [2]) is reported as “inactive” and the Kd [3] is reported as 0.335 µM. It also gave a fold change (FC) (human gammaherpesvirus 4 [4]) of 0.091 and a Kd [5] of 0.263 µM.

For `CN(C)CCCNC(=O)c1cc(NC(=O)c2nc(NC(=O)c3cc(NC(=O)c4cc(NC(=O)[C@H](N)CCNC(=O)c5cc(NC(=O)c6cc(NC(=O)c7cc(NC(=O)c8nccn8C)cn7C)cn6C)cn5C)cn4C)cn3C)cn2C)cn1C`, the fold change (FC) (human gammaherpesvirus 4 [1]) was 0.524, the “growth inhibition (GI)” value (MOLT-4 [6]) was “inactive” and the inhibition (Raji [2]) was “inactive”. The GI50 (MOLT-4 [7]) was 30.3 µM, the GI50 (MDA-MB-231) was over 100 µM and the GI50 (Human gammaherpesvirus 4 [8]) was 29.4 µM. It also gave a Kd [3] of 0.0015 µM, a GI50 (RPMI-8226) of 43.9 µM and a Kd [9] of 0.0206 µM. For the same compound, the fold change (FC) (human gammaherpesvirus 4 [4]) was 0.646, the inhibition (Raji [10]) was “inactive” and the Kd [5] was 0.00452 µM. For the same compound, the inhibition (Human gammaherpesvirus 4 [11]) was “Active”, the Kd [12] was 0.0252 µM and the GI50 (Human gammaherpesvirus 4 [13]) was 30.2 µM. The GI50 (NALM-6) was 41.9 µM, the inhibition (Raji [14]) was “inactive” and the inhibition (Raji [15]) was “inactive”. For the same compound, the GI50 (Jurkat) was over 100 µM, the GI50 (Human gammaherpesvirus 4 [16]) was 12.9 µM and the inhibition (Human gammaherpesvirus 4 [17]) was “Active”.

With `CN(C)CCCNC(=O)c1cc(NC(=O)c2nc(NC(=O)c3cc(NC(=O)c4cc(NC(=O)[C@@H](CCNC(=O)c5cc(NC(=O)c6cc(NC(=O)c7cc(NC(=O)c8nccn8C)cn7C)cn6C)cn5C)NC(=O)CCCOc5ccc(-c6nc7cc(-c8nc9cc(N%10CCN(C)CC%10)ccc9[nH]8)ccc7[nH]6)cc5)cn4C)cn3C)cn2C)cn1C` the fold change (FC) (human gammaherpesvirus 4 [1]) was 0.412, the “growth inhibition (GI)” value (MOLT-4 [6]) was “inactive” and the inhibition (Raji [2]) was “Active”. The GI50 (MOLT-4 [7]) was 25 µM, the Activity [18] was “Non-Toxic” and the GI50 (MDA-MB-231) was over 100 µM. It also gave a GI50 (Human gammaherpesvirus 4 [8]) of 8 µM, a Kd [3] of 0.0228 µM and a GI50 (RPMI-8226) of 24.5 µM. The inhibition (Human gammaherpesvirus 4 [19]) was “Active”, the Activity (Human gammaherpesvirus 4 [20]) was “Active” and the inhibition (Daudi) was “Active”. The Kd [9] was 0.187 µM, the fold change (FC) (human gammaherpesvirus 4 [4]) was 0.583 and the inhibition (Raji [10]) was “Active”. The Kd [5] was 0.0129 µM, the inhibition (Human gammaherpesvirus 4 [11]) was “Active” and the inhibition (Human gammaherpesvirus 4 [21]) was “Active”. For the same compound, the Kd [12] was 0.747 µM, the GI50 (Human gammaherpesvirus 4 [13]) was 9.42 µM and the inhibition (human gammaherpesvirus 4 [22]) was “Active”. For the same compound, the GI50 (NALM-6) was 22.2 µM, the inhibition (Raji [14]) was “Dose-dependent effect” and the inhibition (Raji [15]) was “Dose-dependent effect”. For the same compound, the GI50 (Jurkat) was over 100 µM, the GI50 (Human gammaherpesvirus 4 [16]) was 4.02 µM and the inhibition (Human gammaherpesvirus 4 [17]) was “Active”.
